# High-throughput results: PubChem, The Scripps Research Institute Molecular Screening Center
# procasp3 activ: activators of human procaspase-3 D3A mutant, primary screen, biochemical, absorbance, PC-3 D3A mutant, single concentration; recombinant procaspase-3 D3A, Ac-DEVD-pNA absorbance 405 nm; activation, % at 8.5 µM; 0.11% of 330,000 active;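 active = activation above the mean of all tested compounds plus 3 SD, cut at about 21% in these data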;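 also: 0% = DMSO alone and 100% = DMSO wells spiked with extra 5 µM PC-3 D3A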
#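 Assay system – Procaspase-3 D3A mutant · Benchmarks – DMSO low control, extra-enzyme high control · Technique – 405 nm absorbance of p-nitroaniline, reads at 0 and 120 min · Doses – 8.5 µM nominal · Measure – % activation between DMSO and enzyme-spiked controls · Also added – Ac-DEVD-pNA chromogenic peptide substrate · Schedule – 1 h compound preincubation, 2 h substrate hydrolysis at 25 °C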
# procasp7 counter: procaspase-7 activators, primary screen, counter-screen for procaspase-3 activator project, biochemical, absorbance, HTS, human | Caspase-7 (Homo sapiens), P55210 | recombinant procaspase-7, Ac-DEVD-pNA absorbance 405 nm; D23A/D198A/D206A triple mutant, cannot self-cleave; scale: DMSO 0, 5 µM enzyme 100 | activation, % at 8.5 µM | 0.093% of 330,000 active | AID 463210, 2010;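 active = percent activation above the screen-wide mean plus 3 SD, cut at about 25% in these data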
# Target sequence (P55210 whole entry D23A/D198A/D206A): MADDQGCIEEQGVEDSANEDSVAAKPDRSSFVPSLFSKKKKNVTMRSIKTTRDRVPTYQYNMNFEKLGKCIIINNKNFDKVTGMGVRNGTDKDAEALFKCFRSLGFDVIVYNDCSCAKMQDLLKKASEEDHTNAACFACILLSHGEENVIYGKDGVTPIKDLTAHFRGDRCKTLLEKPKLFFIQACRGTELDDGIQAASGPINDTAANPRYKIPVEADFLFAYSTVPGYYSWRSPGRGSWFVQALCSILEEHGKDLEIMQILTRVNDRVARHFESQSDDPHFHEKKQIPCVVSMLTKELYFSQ
#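 System: Procaspase-7 triple mutant (PC-7 D3A); measure: % activation from two-timepoint absorbance difference, scaled to controls; times: 1 h compound preincubation, 2 h substrate cleavage, 25 °C; also added: Ac-DEVD-pNA substrate, 400 µM as added; measured by: Epi-absorbance of released pNA at 405 nm, two timepoints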
# PP5 inh: PP5 phosphatase inhibitors, primary screen, biochemical, fluorescence; AID 1987, 2009; purified PP5c, OMFP substrate fluorescence; inhibition, % at 6.7 µM; Serine/threonine-protein phosphatase 5 (Homo sapiens), P53041; 0.18% of 320,000 active;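 active = inhibition above the campaign's mean inhibition across all tested compounds plus 3 SD, cut at about 9.5% in these data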;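 also: 0% = DMSO only and 100% = 100 µM cantharidin control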
# PP1 counter: PP1-alpha phosphatase inhibitors, primary screen, counter-screen for PP5 inhibitor project, biochemical, fluorescence, OMFP substrate, single point; inhibition, % at 6.7 µM; AID 2235, 2010; 0.9% of 320,000 active; Serine/threonine-protein phosphatase PP1-alpha catalytic subunit (Homo sapiens), P62136; purified PP1alpha;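 active = inhibition above the mean inhibition of all tested compounds plus 3 SD, computed separately for each screening campaign, cut at about 15% in these data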
# Target sequence (P62136 whole entry, looked up): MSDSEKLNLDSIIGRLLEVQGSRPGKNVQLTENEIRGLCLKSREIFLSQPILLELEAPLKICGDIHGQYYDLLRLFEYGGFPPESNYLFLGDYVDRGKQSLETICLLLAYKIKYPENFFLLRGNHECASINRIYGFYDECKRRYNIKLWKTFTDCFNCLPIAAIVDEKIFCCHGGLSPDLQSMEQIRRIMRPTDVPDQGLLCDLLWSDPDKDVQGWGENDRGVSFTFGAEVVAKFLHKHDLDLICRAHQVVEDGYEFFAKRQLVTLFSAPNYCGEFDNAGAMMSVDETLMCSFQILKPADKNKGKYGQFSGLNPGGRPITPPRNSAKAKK
# PP1 confirm: PP1 phosphatase inhibitors, confirmation, biochemical, fluorescence, OMFP substrate, triplicate | shares compounds with PP1 counter | purified PP1alpha | inhibition, % at 6.7 µM | 52% of 1,900 active | AID 2358, 2010;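 active = mean PP1 inhibition above a set limit taken from the earlier primary screen, cut at about 15% in these data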
# PP5 counter: PP5 phosphatase inhibition by PP1 hits, confirmation, counter-screen for PP1 inhibitor project, biochemical, fluorescence, triplicate. AID 2360, 2010. 4% of 1,900 active. purified PP5c, OMFP fluorescence. inhibition, % at 6.7 µM. shares compounds with PP1 counter;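 active = mean PP5 inhibition over triplicate wells above about 9.5% taken from the earlier PP1 screen, limit read from the data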
# The depositor's hits bear a star; / = not tested or not shown. Sampled rows, rich in hits. Any-hit rate of the full collection: about 1.2%.
SMILES,procasp3 activ,procasp7 counter,PP5 inh,PP1 counter,PP1 confirm,PP5 counter
O=C(CSc1ccc(-c2ccncc2)nn1)c1ccccc1,-11,-21,2,21*,-4,-7
O=C(Nc1nc(-c2ccccn2)cs1)C1CC(=O)N(c2ccc3c(c2)OCCO3)C1 (stereo unspecified),-1,7,5,45*,55*,-2
COc1cnc(-c2ccccn2)nc1Oc1ccc(F)cc1F,3,-8,4,21*,23*,-2
CC(=O)c1cccc(OCc2cc(C(=O)N3CCC(N4CCCCC4)CC3)no2)c1,1,-4,3,1,/,/
CCCCCCCCCCOC(=O)Cn1c(COc2cccc(C)c2)[n+](C)c2ccccc21,0,8,5,42*,16*,4
O=C(Nc1ccnn1C1CCN(Cc2cccc(OCCO)c2)CC1)C1CCOC1 (stereo unspecified),7,7,4,-8,/,/
Cc1cc(C(=O)OCC(=O)N(C)c2c(N)n(Cc3ccccc3)c(=O)[nH]c2=O)c(C)n1-c1ccccc1,-17,-27,0,21*,0,-1
C=CCn1c(O)c(C2=c3ccccc3=NC2=O)s/c1=N/c1nccs1,5,1,1,23*,24*,1
COc1ccc(NC(=O)CN2C(=O)NC(C)(c3ccccc3)C2=O)cc1Cl (stereo unspecified),8,12,1,-88,1,2
Cn1c2ccccc2c(=O)c2c(=O)n(Cc3ccco3)c(-c3ccc(Cl)cc3Cl)nc21,-26,-6,1,23*,8,-1
Cc1[nH]n2c(=O)cc(C(C)(C)C)nc2c1-c1ccccc1,7,14,1,24*,18*,-1
Cc1nc(SC2CC(=O)N(c3ccccc3)C2=O)n[nH]1 (stereo unspecified),-30,-33,-2,21*,-4,-7
COc1cnc(-c2ccccc2)nc1Oc1ccccc1C,7,5,6,2,/,/
COc1cc(C(C)=O)ccc1O,9,-6,0,-6,/,/
N#Cc1ccccc1OCC(=O)OCC(=O)NC1CCCC1,-1,11,1,-9,/,/
Cc1cccc(N=Nc2ccc(O)c3ncccc23)c1,-4,15,2,29*,29*,-1
CSc1nc(NCCOCCO)c2sc3nc(-c4ccco4)c4c(c3c2n1)CCC4,-29,-39,1,45*,25*,0
Cc1oc(-c2ccc(Cl)cc2)cc1-c1nn2c(-c3ccoc3C)nnc2s1,-4,-16,2,24*,19*,1
CCOc1ccc(NC(=O)c2ccc(NC(=O)c3ccc(CN4CCOCC4)cc3)cc2)cc1,6,1,4,22*,41*,-6
COCCN(Cc1ccccc1)C(=O)c1ccc(C(=O)c2ccccc2)cc1,11,-3,6,0,/,/
Cc1cccc(NC(=S)NCc2ccc3c(c2)cc(C)n3C)c1C,-4,-4,3,18*,3,-1
C[C@H]1CN([C@@H](C)CO)C(=O)c2cc(NC(=O)C3CCCCC3)ccc2O[C@H]1CN(C)S(=O)(=O)c1ccccc1,3,4,/,/,/,/
CC(=O)N1CCN(c2ccc(NC(=O)c3cc4ccccc4o3)cc2)CC1,-7,-7,1,-1,/,/
COc1ccc(NC(=O)c2cc(CC(C)C)nc3ccccc23)cc1,-7,13,1,2,/,/
COc1ccc(C2=CC3=CC(=O)C(C)(O)C(=O)C3=CO2)cc1 (stereo unspecified),-7,-9,-3,18*,13,0
SMILES,procasp3 activ,procasp7 counter,PP5 inh,PP1 counter,PP1 confirm,PP5 counter
O=C(CCS(=O)(=O)c1ccc(F)cc1)Nc1nc(-c2ccccn2)cs1,4,6,2,21*,44*,-1
CN(CC1CCCO1)S(=O)(=O)c1ccc(C(=O)Nc2ccccc2F)cc1 (stereo unspecified),4,-14,3,-2,/,/
Cc1ccc(CNC(=O)Cn2cnc(C(=O)Nc3ccc(C)c(C)c3)n2)o1,1,5,/,/,/,/
COc1ccc2sc(-c3ccc(S(C)(=O)=O)cc3)c(-c3ccc(SC)cc3)c2c1,11,12,/,/,/,/
Cc1ccccc1N1C(=O)C2CCCN2C1=S (stereo unspecified),-3,-4,0,-3,/,/
O=C(Nc1ccc(OCC(F)(F)C(F)F)c(C(F)(F)F)c1)c1ccccc1,8,8,9,7,/,/
CSCC(=O)N1CCc2ccc(NC(=O)c3ccccc3Cl)cc2C1,3,11,4,3,/,/
CCOC(=O)Cc1cc(=O)n2[nH]c(-c3ccc(C)cc3)cc2n1,0,3,-3,18*,10,1
O=C(Nc1nnc(-c2cccs2)o1)c1cccc(Oc2ccccc2)c1,3,10,-1,29*,29*,-2
CCc1ccccc1OCC(=O)Nc1nc(-c2cccnc2)cs1,-6,-1,10*,45*,44*,1
CCOC(=O)C1CCCN(c2ccc(NC(=O)c3snc4c(=O)[nH]c(C)nc34)cc2)C1 (stereo unspecified),2,2,0,-5,/,/
O=C(Nc1nnc(-c2ccc(F)cc2)o1)c1cccc([N+](=O)[O-])c1,1,11,1,19*,16*,3
CS(=O)(=O)N1CCC(C(=O)Nc2ccccc2Br)CC1,-2,-8,1,-3,/,/
CCOC(=O)c1ccc(NC(=O)c2c(Cl)cc(C)nc2C)cc1,-9,15,1,1,/,/
CCCCNC(=O)C(C1CCCCC1)N(CCN(C)C)C(=O)CCCN1C(=O)NC(c2ccc(-c3ccccc3)cc2)C(C(=O)OCc2ccccc2)=C1C (stereo unspecified),4,9,/,/,/,/
Cc1ccc(C(=O)c2oc3nc(C)cc(C)c3c2N)cc1,-10,-8,3,21*,-4,-7
CCCOc1ccc(C2C(C(=O)c3cc4ccccc4o3)=C(O)C(=O)N2c2cc(C)on2)cc1OC (stereo unspecified),-7,-27,5,33*,37*,-1
COC(=O)c1c(NC(=O)C2C3CCC(C3)C2C(=O)O)sc2c1CCCCC2 (stereo unspecified),-2,6,-1,-4,/,/
